Measured values as given in ChEMBL document CHEMBL1671718, “Anti-Pseudomonas activity of frog skin antimicrobial peptides in a Caenorhabditis elegans infection model: a plausible mode of action in vitro and in vivo” (Antimicrob Agents Chemother, 2010).
In brackets after ≈: the same amount, converted by molar mass. Activity calls are given as the source filed them. The rule behind the calls is not given here. Where a SMILES comes first, the peptide text is derived from it.

Columns and labels:
[1] = system: Pseudomonas aeruginosa; test: Antibacterial activity against Pseudomonas aeruginosa ATCC 15692 expressing GFP infected in Caenorhabditis elegans assessed as reduction in viable bacterial count in intestinal lumen after 90 mins by fluorescence microscopy; assay type: functional, organism-based
Procedure, shortened: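 Nematodes infected 16 h with GFP-expressing ATCC 15692 (plasmid pSMC21, ampicillin-selected), moved to OP50 NGM plates with or without 0.5 nM peptide; after 90 min, gut fluorescence viewed by epifluorescence stereomicroscopy (GFP2 filter, ×60).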

[2] = system: Pseudomonas aeruginosa; test: Bactericidal activity against multidrug-resistant Pseudomonas aeruginosa clinical isolate assessed as concentration required for >= 3 log10 CFU/ml reduction in viable bacteria in phosphate-buffer saline containing 150 mM sodium salt after 90 mins; assay type: functional; settings: 1.5 h
Procedure, shortened: (§1)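 Exponential-phase bacteria resuspended at 1 × 10^7 CFU/ml in MHB or PBS; 10 μl incubated with 2-fold peptide dilutions (2–64 μM) in 100 μl, 37°C, 90 min, then plated on LB agar and counted after overnight growth. Value = concentration giving ≥3 log10 CFU/ml reduction. Solvent control 0.6% ethanol.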

[3] = system: Pseudomonas aeruginosa; test: Antibacterial activity against multidrug-resistant Pseudomonas aeruginosa clinical isolate by broth microdilution method; assay type: functional
Procedure, shortened: (§2)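 Adapted CLSI broth microdilution in Mueller-Hinton broth; mid-log bacteria at 2 × 10^6 CFU/ml mixed 1:1 with peptide dilutions (2-fold series from 20% ethanol stocks, 1–64 μM). Growth read by absorbance at 595 nm after 18–20 h at 37°C; MIC = lowest concentration giving 100% growth inhibition.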

[4] = system: Pseudomonas aeruginosa; test: Antibacterial activity against multidrug-resistant Pseudomonas aeruginosa clinical isolate infected in Caenorhabditis elegans assessed as worm survival at 0.01 nM after 48 hrs; assay type: functional, organism-based
[5] = system: Pseudomonas aeruginosa; test: Antibacterial activity against multidrug-resistant Pseudomonas aeruginosa clinical isolate infected in Caenorhabditis elegans assessed as reduction in viable bacterial count in intestinal lumen after 24 hrs by agar plate assay relative to untreated worm; assay type: functional
Procedure, shortened: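 Worms infected 6 h, then on OP50 NGM plates with 0.5 nM peptide added. Before and after 1 day, 10 worms per replicate washed three times in M9 with 20 μg/ml gentamicin, lysed in M9–1% Triton X-100, and plated on LB with 100 μg/ml ampicillin; CFU counted after overnight growth at 37°C. At least three experiments.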

[6] = Toxicity in human RBC assessed as hemolytic activity <32 to 64 uM; assay type: cell-based; settings: erythrocyte
[7] = Toxicity in human RBC assessed as hemolytic activity at 32 uM; assay type: cell-based, Erythrocyte; settings: red blood cells, read-out: Activity
[8] = system: Pseudomonas aeruginosa; test: Antibacterial activity against Pseudomonas aeruginosa ATCC 15692 by broth microdilution method; assay type: functional; procedure, shortened: as §2
[9] = system: Pseudomonas aeruginosa; test: Antibacterial activity against multidrug-resistant Pseudomonas aeruginosa clinical isolate infected in Caenorhabditis elegans assessed as increase in worm survival at 0.3 nM after 40 hrs relative untreated control; assay type: functional
Procedure, shortened: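 N2 young adults infected 6 h at 25°C on modified NGM lawns of clinical isolate, washed in M9, 15 worms/well in 50 μl S medium with E. coli OP50 plus peptide (0.3 or 0.01 nM depending on peptide); 40 h at 25°C. Dead = no movement or muscle tone; at least three experiments, mean ± SD.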

[10] = system: Pseudomonas aeruginosa; test: Bactericidal activity against multidrug-resistant Pseudomonas aeruginosa clinical isolate assessed as concentration required for >= 3 log10 CFU/ml reduction in viable bacteria in Mueller-Hinton broth after 90 mins; assay type: functional; settings: 1.5 h; procedure, shortened: as §1
[11] = system: Caenorhabditis elegans; test: Toxicity in multidrug-resistant Pseudomonas aeruginosa clinical isolate infected Caenorhabditis elegans induction of worm mortality at >0.01 nM after 48 hrs; assay type: organism-based; settings: in vivo
[12] = Toxicity in human RBC assessed as hemolytic activity upto 64 uM; assay type: cell-based; settings: erythrocyte
Procedure, shortened: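 Fresh erythrocytes from healthy human donors, washed three times in 0.9% NaCl, used as a 5% (vol/vol) final suspension. Peptides were dissolved in 20% ethanol and tested at 2 to 64 μM, with agitation at 37°C for 40 min. Hemoglobin release was read as supernatant absorbance at 540 nm. The blank was solvent at 0.6% final; hypotonic lysis gave 100%.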

[13] = system: Pseudomonas aeruginosa; test: Antibacterial activity against multidrug-resistant Pseudomonas aeruginosa clinical isolate assessed as reduction in viable bacterial count at MIC after 5 mins by time-kill analysis; assay type: functional
Procedure, shortened: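 Bacteria grown in MHB at 37°C, diluted into PBS (about 1 × 10^5 CFU in 100 μl), incubated at 37°C with peptide at its MIC; 10 μl samples taken at intervals, diluted in MHB, plated on LB agar, CFU counted after overnight growth. Controls untreated or 0.6% ethanol solvent; three independent experiments, mean ± SD.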

[14] = Toxicity in human RBC assessed as hemolytic activity at 64 uM; assay type: cell-based, Erythrocyte; settings: red blood cells, read-out: Activity
[15] = system: Pseudomonas aeruginosa; test: Induction of membrane permeation on multidrug-resistant Pseudomonas aeruginosa clinical isolate infected in Caenorhabditis elegans assessed as increase in membrane permeability assessed as increase in membrane permeability by Sytox green dye influx assay; assay type: functional, organism-based
Procedure, shortened: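 N2 adults infected 16 h, washed in M9, held about 24 h at 25°C on K medium agar to expand gut bacteria (about 1,000 CFU/worm). 200 worms per well in 300 μl K medium with 1 μM Sytox Green, 5 min in the dark; 10 nM peptide added, fluorescence (485/535 nm) read at 25°C until plateau (about 40 min). Controls: 0.3% ethanol-treated infected worms and uninfected worms; two experiments.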

[16] = system: Pseudomonas aeruginosa; test: Antibacterial activity against multidrug-resistant Pseudomonas aeruginosa clinical isolate infected in Caenorhabditis elegans assessed as increase in worm survival within 6 days agar plate assay relative to untreated worm; assay type: functional
Procedure, shortened: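 Worms infected 6 h, washed in M9, 15 per 3.5-cm NGM plate with E. coli OP50, moved daily to fresh plates freshly spread with 200 μl of 0.5 nM peptide. Death scored as absence of touch-provoked movement over 6 days versus untreated infected worms; at least three experiments.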

[17] = system: Escherichia coli; test: Induction of membrane permeation on GFP expressing Escherichia coli OP50 infected in Caenorhabditis elegans assessed as increase in membrane permeability assessed as increase in membrane permeability after 16 hrs post dose by Sytox green dye influx assay; assay type: functional, organism-based

Row | Compound | Activity [1] | MIC [2] [µM] | MIC [3] [µM] | Activity [4] | Activity [5] | Activity [6] | hemolysis at 32 µM [7] [%] | MIC [8] [µM] | fold change (FC) [9] | MIC [10] [µM] | Activity [11] | Activity [12] | CFU/ml [13] | hemolysis at 64 µM [14] [%] | Activity [15] | fold change (FC) [5] | fold change (FC) [16] | Activity [17]
1 | CC[C@H](C)[C@H](NC(=O)[C@@H]1CCCN1C(=O)[C@H](CC(C)C)NC(=O)[C@@H](N)CC(C)C)C(=O)N[C@H](C(=O)NCC(=O)N[C@@H](CC(N)=O)C(=O)N[C@@H](CC(C)C)C(=O)N[C@@H](CC(C)C)C(=O)N[C@@H](CCCCN)C(=O)N[C@@H](CO)C(=O)N[C@@H](CC(C)C)C(=O)N[C@@H](CC(C)C)C(N)=O)C(C)C (H-LLPIVGNLLKSLL-NH2) | Active | > 64 | > 64 | inactive | Active | Non-toxic | 5 | > 64 | 4 | > 64 | – | – | – | – | – | – | – | –
2 | CC[C@H](C)[C@H](NC(=O)[C@H](CCCNC(=N)N)NC(=O)CNC(=O)[C@H](CC(C)C)NC(=O)[C@H](Cc1ccccc1)NC(=O)[C@H](CCCCN)NC(=O)[C@H](CO)NC(=O)[C@H](Cc1ccccc1)NC(=O)[C@H](Cc1c[nH]c2ccccc12)NC(=O)[C@H](CCC(N)=O)NC(=O)[C@@H](NC(=O)[C@@H](N)Cc1ccccc1)C(C)C)C(=O)N[C@@H](CC(C)C)C(N)=O [TEMPORIN L] (H-FVQWFSKFLGRIL-NH2) | – | 16 | 64 (≈ 105 µg/mL) | inactive | – | – | – | – | – | > 64 | Toxic | – | – | – | – | – | – | –
3 | CC[C@H](C)[C@H](NC(=O)CN)C(=O)N[C@@H](Cc1ccccc1)C(=O)N[C@@H](CO)C(=O)N[C@@H](CCCCN)C(=O)N[C@@H](CC(C)C)C(=O)N[C@@H](C)C(=O)NCC(=O)N[C@@H](CCCCN)C(=O)N[C@@H](CCCCN)C(=O)N[C@H](C(=O)N[C@@H](CCCCN)C(=O)N[C@@H](CC(N)=O)C(=O)N[C@@H](CC(C)C)C(=O)N[C@@H](CC(C)C)C(=O)N[C@H](C(=O)N[C@@H](CO)C(=O)NCC(=O)N[C@@H](CC(C)C)C(=O)N[C@@H](CCCCN)C(=O)NCC(N)=O)[C@@H](C)CC)[C@@H](C)CC (H-GIFSKLAGKKIKNLLISGLKG-NH2) | – | 4 | 4 (≈ 8.74 µg/mL) | inactive | – | – | – | – | – | 16 (≈ 35 µg/mL) | – | Non-toxic | 998000 | – | – | – | – | –
4 | CC[C@H](C)[C@H](NC(=O)CNC(=O)[C@H](CO)NC(=O)[C@H](CC(C)C)NC(=O)[C@@H](NC(=O)[C@H](CCCCN)NC(=O)CNC(=O)[C@@H](NC(=O)[C@H](CC(C)C)NC(=O)[C@@H]1CCCN1C(=O)[C@H](CC(C)C)NC(=O)[C@@H](N)Cc1ccccc1)[C@@H](C)CC)C(C)C)C(=O)N[C@@H](CC(C)C)C(N)=O (H-FLPLIGKVLSGIL-NH2) | – | > 64 | > 64 | inactive | – | Non-toxic | – | – | – | > 64 | – | – | – | 12 | – | – | – | –
5 | CC[C@H](C)[C@H](NC(=O)CN)C(=O)N[C@@H](Cc1ccccc1)C(=O)N[C@@H](CO)C(=O)N[C@@H](CCCCN)C(=O)N[C@@H](CC(C)C)C(=O)N[C@@H](C)C(=O)NCC(=O)N[C@@H](CCCCN)C(=O)N[C@@H](CCCCN)C(=O)N[C@@H](CC(C)C)C(=O)N[C@@H](CCCCN)C(=O)N[C@@H](CC(N)=O)C(=O)N[C@@H](CC(C)C)C(=O)N[C@@H](CC(C)C)C(=O)N[C@H](C(=O)N[C@@H](CO)C(=O)NCC(N)=O)[C@@H](C)CC (H-GIFSKLAGKKLKNLLISG-NH2) | Active | 16 | 8 (≈ 15.1 µg/mL) | inactive | – | – | – | 8 (≈ 15.1 µg/mL) | 4 | 64 (≈ 121 µg/mL) | – | Non-toxic | 950000 | – | Active | 5 | 2 | inactive
